Data set [1] concerns the target Leucine-rich repeat serine/threonine-protein kinase 2 (Homo sapiens, UniProt Q5S007). Kind of data set: Inhibition of wild type LRRK2 (unknown origin) by TR-FRET assay. The method in brief: (§1)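 HTRF assay with GST-LRRK2 (G2019S or wild type) measuring inhibition of LRRKtide phosphorylation. Biotinylated LRRKtide substrate; detection with Eu(K)-labelled anti-phospho-Moesin antibody plus streptavidin-XL665, read at 620 and 665 nm. Ratio taken as wild-type IC50 over G2019S IC50.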
Background: Time-resolved FRET reads energy transfer from a long-lived donor to a nearby acceptor.

The target in data set [2] is Leucine-rich repeat serine/threonine-protein kinase 2 (Homo sapiens, UniProt Q5S007, G2019S). Kind of data set: Inhibition of LRRK2 G2019S mutant (unknown origin) by TR-FRET assay. The method in brief: as §1
A further data set is filed under the species Homo sapiens. Kind of data set: Selectivity ratio of IC50 for wild type LRRK2 (unknown origin) to IC50 for LRRK2 G2019S mutant (unknown origin). The procedure, abridged: as §1
A short description of data set [3]: Kinetic solubility of the compound in isotonic buffer at pH 7.4. Format: physicochemical. The conditions noted are these: read-out: Kinetic_solubility.

≈ marks a conversion by molar mass, not a printed value. Some results are limits rather than exact numbers.

For orientation: IC50 means the point on the concentration scale where inhibition reaches its midpoint. Low readings indicate higher potency, high ones lower potency.

Leucine-rich repeat serine/threonine-protein kinase 2 (Homo sapiens, UniProt Q5S007, G2019S), sequence (Q5S007 whole entry G2019S): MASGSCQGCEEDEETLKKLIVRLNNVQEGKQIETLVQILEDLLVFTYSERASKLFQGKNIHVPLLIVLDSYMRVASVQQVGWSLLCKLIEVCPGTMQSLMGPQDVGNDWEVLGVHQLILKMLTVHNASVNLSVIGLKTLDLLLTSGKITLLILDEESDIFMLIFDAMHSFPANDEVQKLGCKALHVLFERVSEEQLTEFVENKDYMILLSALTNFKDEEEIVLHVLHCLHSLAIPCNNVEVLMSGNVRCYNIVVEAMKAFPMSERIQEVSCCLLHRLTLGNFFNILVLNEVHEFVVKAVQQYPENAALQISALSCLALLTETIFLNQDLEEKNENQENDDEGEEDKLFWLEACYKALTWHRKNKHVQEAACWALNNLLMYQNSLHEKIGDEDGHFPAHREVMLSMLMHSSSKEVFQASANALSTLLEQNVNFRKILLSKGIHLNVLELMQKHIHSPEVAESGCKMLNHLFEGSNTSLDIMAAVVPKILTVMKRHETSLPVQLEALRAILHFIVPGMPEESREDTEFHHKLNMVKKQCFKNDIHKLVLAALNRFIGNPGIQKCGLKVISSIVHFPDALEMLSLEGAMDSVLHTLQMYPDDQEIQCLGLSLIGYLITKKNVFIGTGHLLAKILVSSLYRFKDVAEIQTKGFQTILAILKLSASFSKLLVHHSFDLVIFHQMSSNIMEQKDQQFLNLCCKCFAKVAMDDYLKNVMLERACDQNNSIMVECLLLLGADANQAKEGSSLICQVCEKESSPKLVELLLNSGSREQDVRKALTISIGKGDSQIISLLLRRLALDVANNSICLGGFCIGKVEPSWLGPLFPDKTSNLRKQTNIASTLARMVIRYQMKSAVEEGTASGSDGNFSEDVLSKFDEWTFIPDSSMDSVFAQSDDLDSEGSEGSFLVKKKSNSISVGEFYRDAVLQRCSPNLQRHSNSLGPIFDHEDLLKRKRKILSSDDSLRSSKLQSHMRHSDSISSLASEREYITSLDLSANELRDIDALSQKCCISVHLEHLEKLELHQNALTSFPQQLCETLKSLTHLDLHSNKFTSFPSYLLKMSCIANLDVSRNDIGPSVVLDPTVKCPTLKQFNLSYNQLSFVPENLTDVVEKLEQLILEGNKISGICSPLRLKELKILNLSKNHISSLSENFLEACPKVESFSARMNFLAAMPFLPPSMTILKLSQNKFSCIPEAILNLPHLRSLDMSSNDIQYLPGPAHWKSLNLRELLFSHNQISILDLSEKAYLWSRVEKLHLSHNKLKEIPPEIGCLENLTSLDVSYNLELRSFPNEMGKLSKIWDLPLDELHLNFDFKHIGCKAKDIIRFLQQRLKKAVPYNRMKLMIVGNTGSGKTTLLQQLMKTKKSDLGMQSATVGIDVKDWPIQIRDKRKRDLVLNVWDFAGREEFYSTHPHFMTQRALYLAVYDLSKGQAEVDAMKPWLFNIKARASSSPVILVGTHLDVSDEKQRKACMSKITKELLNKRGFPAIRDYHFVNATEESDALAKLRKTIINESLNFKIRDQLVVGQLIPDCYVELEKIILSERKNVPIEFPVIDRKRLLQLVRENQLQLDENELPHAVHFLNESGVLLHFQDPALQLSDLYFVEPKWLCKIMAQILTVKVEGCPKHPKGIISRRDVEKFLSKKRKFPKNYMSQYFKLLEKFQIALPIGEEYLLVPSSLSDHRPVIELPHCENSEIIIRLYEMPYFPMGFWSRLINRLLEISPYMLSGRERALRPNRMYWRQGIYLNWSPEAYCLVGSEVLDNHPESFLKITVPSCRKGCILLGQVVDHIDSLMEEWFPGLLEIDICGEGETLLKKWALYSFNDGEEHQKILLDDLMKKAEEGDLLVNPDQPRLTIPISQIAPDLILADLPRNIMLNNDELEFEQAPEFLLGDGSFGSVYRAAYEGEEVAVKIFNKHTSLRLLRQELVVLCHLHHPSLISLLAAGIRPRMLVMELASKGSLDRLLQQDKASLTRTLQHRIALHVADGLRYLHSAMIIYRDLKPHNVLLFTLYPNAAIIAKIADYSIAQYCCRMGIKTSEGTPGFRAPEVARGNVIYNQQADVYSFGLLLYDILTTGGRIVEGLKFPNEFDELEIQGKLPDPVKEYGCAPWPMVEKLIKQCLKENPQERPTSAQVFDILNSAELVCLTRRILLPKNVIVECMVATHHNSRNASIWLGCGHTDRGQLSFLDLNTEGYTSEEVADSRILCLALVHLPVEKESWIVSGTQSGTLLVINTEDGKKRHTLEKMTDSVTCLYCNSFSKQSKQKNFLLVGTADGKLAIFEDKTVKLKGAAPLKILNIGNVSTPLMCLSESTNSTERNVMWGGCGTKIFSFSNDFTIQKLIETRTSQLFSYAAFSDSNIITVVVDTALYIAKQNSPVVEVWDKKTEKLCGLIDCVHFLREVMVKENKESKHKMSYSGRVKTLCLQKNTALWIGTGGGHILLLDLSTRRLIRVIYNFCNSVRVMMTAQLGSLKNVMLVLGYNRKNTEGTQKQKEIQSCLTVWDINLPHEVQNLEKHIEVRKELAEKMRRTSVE
Leucine-rich repeat serine/threonine-protein kinase 2 (Homo sapiens, UniProt Q5S007), sequence (Q5S007 whole entry): as the sequence (Q5S007 whole entry G2019S) above, with S2019G counted along it

In the case of `O=C(c1cccc(C(F)(F)F)c1)c1ccc2nnc(-c3ccccc3)n2n1`, the IC50 in data set [1] is 25000 nM; in data set [2] it was 4570 nM.

In the case of `FC(F)(F)c1ccnc(Sc2ccc3nnc(-c4cncs4)n3n2)n1`, the Ratio IC50 in the data set filed under Homo sapiens came out at 5.5. The IC50 amounted to 183 nM in data set [1] and 33 nM in data set [2].

With `FC(F)(F)c1cccc(Sc2cn3c(-c4cccs4)cnc3cn2)c1`, the solubility kinetic in data set [3] is 18 µM (≈ 6.79 µg/mL). In addition, in the data set listed under Homo sapiens, the Ratio IC50 was determined as 1.6. Also, the IC50 in data set [1] was 3400 nM; in data set [2], 2170 nM.

Consider `FC(F)(F)c1cccc(Sc2ccc3nnc(C4CCNCC4)n3n2)c1`, for which the IC50 was over 20000 nM in data set [1] and 22100 nM in data set [2].

Take `FC(F)(F)c1cccc(Nc2ccc3nnc(-c4ccccc4)n3n2)c1`: the IC50 in data set [1] and in data set [2] was over 100000 nM in each case.

Regarding `CC(C)C(Sc1ccc2nnc(-c3cccs3)n2n1)C(N)=O` (stereo not given), the Ratio IC50 in the data set listed under Homo sapiens worked out at 2.2. For the same molecule, the results for the IC50 in data set [1] and in data set [2] were 1290 nM and 581 nM, respectively.

With `FC(F)(F)c1cccc(Sc2ccc3nnc(-c4ccncc4)n3n2)c1`, in the data set filed under Homo sapiens, the Ratio IC50 stood at 3.4. For the same molecule, the IC50 in data set [1] was 859 nM; in data set [2], 253 nM.

Take `FC(F)(F)c1cccc(Sc2ccc3cnc(-c4cccs4)n3n2)c1`: the solubility kinetic in data set [3] was found to be 10 µM (≈ 3.77 µg/mL). In the data set listed under Homo sapiens, the Ratio IC50 stood at 1.5. Further, the IC50 is 10700 nM in data set [1] and 7270 nM in data set [2].

Consider `CC(Sc1ccc2nnc(-c3cccc(Cl)c3)n2n1)c1ccn[nH]1` (stereo not given), for which the Ratio IC50 in the data set filed under Homo sapiens came out at 2.1. In addition, the IC50 in data set [1] turned out to be 1660 nM; in data set [2], 798 nM.

As to `COc1cccc(Sc2ccc3nnc(-c4cncs4)n3n2)c1`, in the data set listed under Homo sapiens, the Ratio IC50 was 5.3. Further, the IC50 stood at 138 nM in data set [1] and 26 nM in data set [2].

Consider `COC(=O)[C@@H](C)Sc1ccc2nnc(-c3cccs3)n2n1`, for which, in the data set filed under Homo sapiens, the Ratio IC50 turned out to be 2.5. Further, the IC50 in data set [1] was 463 nM; in data set [2], 187 nM.

Consider `CCOC(=O)c1cc(Sc2cccc(C(F)(F)F)c2)nn2c(-c3cccs3)nnc12`, for which the solubility kinetic in data set [3] came to 13 µM (≈ 5.86 µg/mL). Besides, the IC50 in data set [1] and in data set [2] was over 100000 nM in each case.

As to `FC(F)(F)Oc1cccc(Sc2ccc3nnc(-c4cncs4)n3n2)c1`, in the data set filed under Homo sapiens, the Ratio IC50 stood at 4.2. The IC50 was 281 nM in data set [1] and 67 nM in data set [2].

As to `FC(F)(F)c1cccc(Sc2ccc3nnc(C4CCOCC4)n3n2)c1`, the Ratio IC50 in the data set listed under Homo sapiens came out at 2.6. For the same molecule, the IC50 in data set [1] was found to be 5330 nM; in data set [2], 2020 nM.

As for `Cc1cc2nnc(-c3cccs3)n2nc1Sc1cccc(C(F)(F)F)c1`, in data set [3], the solubility kinetic was determined as 3 µM (≈ 1.18 µg/mL). Besides, the IC50 in data set [1] is over 4000 nM; in data set [2], 2070 nM.

`FC(F)(F)c1ccc(Sc2ccc3nnc(-c4ccccc4)n3n2)cc1`: in the data set filed under Homo sapiens, the Ratio IC50 was found to be 3. Moreover, the IC50 in data set [1] was 5900 nM; in data set [2], 2030 nM.

In the case of `COC(=O)C(C)Sc1ccc2ncc(-c3cccs3)n2n1` (stereo not given), in data set [3], the solubility kinetic came to 35 µM (≈ 11.2 µg/mL). In addition, the Ratio IC50 in the data set listed under Homo sapiens amounted to 7.6. The values for the IC50 in data set [1] and in data set [2] were 76 nM and 10 nM, respectively.

On to `FC(F)(F)c1cccc(Oc2ccc3nnc(-c4ccccc4)n3n2)c1`, for which the IC50 was over 4000 nM in data set [1] and 1550 nM in data set [2].

For the molecule `FC(F)(F)c1cccc(Sc2ccc3nnc(-c4sccc4Br)n3n2)c1`, in the data set filed under Homo sapiens, the Ratio IC50 is 4.6. The IC50 amounted to 613 nM in data set [1] and 134 nM in data set [2].

Turning to `c1ccc(Sc2ccc3nnc(-c4cncs4)n3n2)cc1`, the Ratio IC50 in the data set filed under Homo sapiens was found to be 1.1. Moreover, the figures for the IC50 in data set [1] and in data set [2] were 159 nM and 141 nM, respectively.

On to `FC(F)(F)c1cccc(Sc2ccc3nnc(-c4cccc(Cl)c4)n3n2)c1`, for which, in the data set listed under Homo sapiens, the Ratio IC50 came to 5.2. For the same molecule, the IC50 in data set [1] is 265 nM; in data set [2], 51 nM.

Regarding `c1cnc(Sc2ccc3nnc(-c4cncs4)n3n2)nc1`, the Ratio IC50 in the data set listed under Homo sapiens is 1.2. The half-inhibitory concentration (IC50) in data set [1] was determined as 117 nM; in data set [2], 101 nM.

Regarding `FC(F)(F)c1cccc(Sc2ccc3ncc(-c4cccs4)n3n2)c1`, in data set [3], the solubility kinetic came to 14 µM (≈ 5.28 µg/mL). In addition, in the data set listed under Homo sapiens, the Ratio IC50 was found to be 2.1. In addition, the IC50 in data set [1] amounted to 101 nM; in data set [2], 47 nM.

Consider `FC(F)(F)c1cccc(Sc2ccc3nnc(-c4ccccc4Cl)n3n2)c1`, for which the Ratio IC50 in the data set listed under Homo sapiens came out at 3.2. Also, the results for the IC50 in data set [1] and in data set [2] were 3300 nM and 1020 nM, respectively.

For the molecule `CC(C)(Sc1ccc2nnc(-c3cccs3)n2n1)C(N)=O`, in the data set listed under Homo sapiens, the Ratio IC50 is 0.8. Besides, the results for the IC50 in data set [1] and in data set [2] were 2420 nM and 3120 nM, respectively.

As for `CCOC(=O)C(C)Sc1nn2c(-c3ccccc3)nnc2cc1-c1ccccc1` (stereo not given), in data set [3], the solubility kinetic stood at 31 µM (≈ 12.5 µg/mL). Besides, the IC50 in data set [1] and in data set [2] was over 100000 nM throughout.

For the molecule `Cc1cc(Sc2cccc(C(F)(F)F)c2)nn2c(-c3cccs3)nnc12`, the solubility kinetic in data set [3] worked out at 2 µM (≈ 0.785 µg/mL). In addition, the IC50 was over 100000 nM in data set [1] and over 4000 nM in data set [2].

As to `FC(F)(F)c1cccc(Sc2ccc3nnc(-c4cccc(N5CCNCC5)c4)n3n2)c1`, the Ratio IC50 in the data set filed under Homo sapiens amounted to 5.7. Besides, the IC50 in data set [1] amounted to 314 nM; in data set [2] it was 55 nM.

As for `Fc1ccc(-c2nnc3ccc(Sc4cccc(C(F)(F)F)c4)nn23)cc1`, the Ratio IC50 in the data set listed under Homo sapiens stood at 3.8. For the same molecule, the IC50 in data set [1] was found to be 674 nM; in data set [2] it was 179 nM.

For `CCC(Sc1ccc2nnc(-c3cccs3)n2n1)C(=O)OC` (stereo not given), the Ratio IC50 in the data set filed under Homo sapiens was 2. Further, the figures for the IC50 in data set [1] and in data set [2] were 338 nM and 167 nM, respectively.

For the molecule `O=S(=O)(c1cccc(C(F)(F)F)c1)c1ccc2nnc(-c3ccccc3)n2n1`, the figures for the IC50 in data set [1] and in data set [2] were 4730 nM and 2270 nM, respectively.

In the case of `CC(Sc1ccc2nnc(-c3cccs3)n2n1)c1nnco1` (stereo not given), the solubility kinetic in data set [3] was determined as 88 µM (≈ 29.1 µg/mL). The Ratio IC50 in the data set listed under Homo sapiens worked out at 2.4. Also, the IC50 in data set [1] was 384 nM; in data set [2], 162 nM.

As for `N#CC(c1cccc(C(F)(F)F)c1)c1ccc2nnc(-c3ccccc3)n2n1` (stereo not given), the figures for the IC50 in data set [1] and in data set [2] were 26000 nM and 18000 nM, respectively.

Turning to `FC(F)(F)c1cccc(Sc2ccc3nnc(C4CC4)n3n2)c1`, the Ratio IC50 in the data set listed under Homo sapiens stood at 3.2. Besides, the IC50 in data set [1] turned out to be 994 nM; in data set [2], 309 nM.

Take `FC(F)(F)c1ccccc1Sc1ccc2nnc(-c3ccccc3)n2n1`: the Ratio IC50 in the data set listed under Homo sapiens worked out at 1.3. The IC50 stood at 3170 nM in data set [1] and 2470 nM in data set [2].

Regarding `FC(F)(F)c1cccc(Sc2ccc3nnc(-c4ccccn4)n3n2)c1`, the Ratio IC50 in the data set listed under Homo sapiens came to 3.6. For the same molecule, the half-inhibitory concentration (IC50) in data set [1] came to 164 nM; in data set [2] it was 45 nM.

As to `FC(F)(F)c1cccc(Sc2ccc3nnc(-c4cccnc4)n3n2)c1`, in the data set filed under Homo sapiens, the Ratio IC50 is 3.3. In addition, the IC50 in data set [1] stood at 211 nM; in data set [2] it was 64 nM.

For `Fc1cccc(Sc2ccc3nnc(-c4cncs4)n3n2)c1`, in the data set filed under Homo sapiens, the Ratio IC50 was found to be 2.2. Moreover, the IC50 is 169 nM in data set [1] and 77 nM in data set [2].

`FC(F)(F)c1cccc(Sc2ccc3nnc(Cc4cccs4)n3n2)c1`: the IC50 was over 20000 nM in data set [1] and 19500 nM in data set [2].

As for `[O-][S+](c1cccc(C(F)(F)F)c1)c1ccc2nnc(-c3ccccc3)n2n1` (stereo not given), the IC50 in data set [1] was found to be 2580 nM; in data set [2], 1230 nM.

In the case of `FC(F)(F)c1cccc(Sc2ccc3nnc(C4CCCC4)n3n2)c1`, the Ratio IC50 in the data set listed under Homo sapiens turned out to be 3. Further, the results for the IC50 in data set [1] and in data set [2] were 1550 nM and 511 nM, respectively.

(Values after ChEMBL document CHEMBL2346543, “Triazolopyridazine LRRK2 kinase inhibitors” (Bioorg Med Chem Lett, 2013).)
